Test results taken from paper PMC6839502 (Journal of Alzheimer's Disease, 2019).
Where two headings read alike, the source gives them in different places.

Assay type: in vivo, human
Conditions: for AUCtau / Cmax / CL/F / Cmin / Rac (observed accumulation ratio) / Vz/F / AUCinf: geometric mean (% CV); for t1/2: arithmetic mean±SD
Procedure, shortened: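 Healthy adults (18–55 y) or older subjects (60–85 y) received oral QD doses for 14 days, fasted on Day 1. Plasma was sampled pre-dose and at 0.5, 1, 2, 4, 8, 12, and 24 h, plus 1.5 h (B8271001) or 6 h (B8271004). Day 14 sampling extended to 120 h. Urine was also collected. Samples were analysed by validated HPLC-MS/MS; plasma LLOQ 0.500 or 5.00 ng/mL, urine LLOQ 0.050 ng/mL. Parameters were derived by non-compartmental analysis.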

[1] = 5 mg QD, Day 14, healthy adults
[2] = 15 mg QD, Day 1, healthy adults
[3] = 15 mg QD, Day 7, healthy adults
[4] = 15 mg QD, Day 14, healthy adults
[5] = 50 mg QD, Day 1, healthy adults
[6] = 50 mg QD, Day 1, healthy older subjects
[7] = 50 mg QD, Day 7, healthy adults
[8] = 50 mg QD, Day 14, healthy adults
[9] = 50 mg QD, Day 14, healthy older subjects
[10] = 50 mg or 125 mg QD, healthy older subjects
[11] = 125 mg QD, Day 1, healthy adults
[12] = 125 mg QD, Day 1, healthy older subjects
[13] = 125 mg QD, Day 7, healthy adults
[14] = 125 mg QD, Day 14, healthy adults
[15] = 125 mg QD, Day 14, healthy older subjects
[16] = 275 mg QD, Day 1, healthy adults
[17] = 275 mg QD, Day 7, healthy adults
[18] = 275 mg QD, Day 14, healthy adults
[19] = multiple doses, healthy adults (Part B)
[20] = single 3 mg fasted, healthy adults
[21] = single 12 mg fasted, healthy adults
[22] = single 40 mg fasted, healthy adults
[23] = single 160 mg fasted, healthy adults
[24] = single 200 mg fasted, healthy adults
[25] = single 200 mg fed, healthy adults
[26] = single 400 mg fasted, healthy adults
[27] = single 540 mg fasted, healthy adults

C[C@H]1C[C@H]2CSC(N)=N[C@@]2(c2nc(NC(=O)c3ccc(OC(F)F)cn3)cs2)CO1 [PF-06751979]
AUCtau (5 mg QD, Day 1, healthy adults): 167.7 (18) ng.hr/mL
Cmax (5 mg QD, Day 1, healthy adults): 10.12 (22) ng/mL
Tmax (5 mg QD, Day 1, healthy adults, median (range)): 3.98 (2.03–12.3) h
AUCtau (5 mg QD, Day 7, healthy adults): 395.2 (20) ng.h/mL
Cmax (5 mg QD, Day 7, healthy adults): 20.68 (22) ng/mL
Tmax (5 mg QD, Day 7, healthy adults, median (range)): 6.02 (3.95–8.05) h
t1/2 [1]: 37.15 ± 5.20 h
AUCtau [1]: 422.2 (20) ng.hr/mL
CL/F [1]: 197.1 (20) mL/min
Cmax [1]: 22.41 (23) ng/mL
Cmin [1]: 12.55 (22) ng/mL
Rac (observed accumulation ratio) [1]: 2.52 (12)
Vz/F [1]: 628.7 (18) L
Tmax (5 mg QD, Day 14, healthy adults, median (range)): 4.01 (3.98–8.02) h
AUCtau [2]: 478.8 (20) ng.hr/mL
Cmax [2]: 28.90 (22) ng/mL
Tmax (15 mg QD, Day 1, healthy adults, median (range)): 4.07 (4.00–7.83) h
AUCtau [3]: 1149 (12) ng.h/mL
Cmax [3]: 64.34 (12) ng/mL
Tmax (15 mg QD, Day 7, healthy adults, median (range)): 4.02 (2.17–8.03) h
t1/2 [4]: 30.65 ± 3.19 h
AUCtau [4]: 1152 (13) ng.hr/mL
CL/F [4]: 216.9 (12) mL/min
Cmax [4]: 64.63 (14) ng/mL
Cmin [4]: 32.75 (14) ng/mL
Rac (observed accumulation ratio) [4]: 2.41 (14)
Vz/F [4]: 573.2 (12) L
Tmax (15 mg QD, Day 14, healthy adults, median (range)): 4.05 (4.02–7.87) h
AUCtau [5]: 1739 (14) ng.hr/mL
Cmax [5]: 120.6 (17) ng/mL
Tmax (50 mg QD, Day 1, healthy adults, median (range)): 2.99 (1.02–4.07) h
AUCtau [6]: 1621 (22) ng.hr/mL
Cmax [6]: 102.9 (25) ng/mL
Tmax (50 mg QD, Day 1, healthy older subjects, median (range)): 4.00 (2.02–7.98) h
AUCtau [7]: 4181 (20) ng.h/mL
Cmax [7]: 241.1 (20) ng/mL
Tmax (50 mg QD, Day 7, healthy adults, median (range)): 3.83 (1.43–4.07) h
t1/2 [8]: 37.36 ± 5.91 h
AUCtau [8]: 4236 (24) ng.hr/mL
CL/F [8]: 196.9 (24) mL/min
Cmax [8]: 245.7 (21) ng/mL
Cmin [8]: 120.4 (25) ng/mL
Rac (observed accumulation ratio) [8]: 2.43 (15)
Vz/F [8]: 629.0 (27) L
Tmax (50 mg QD, Day 14, healthy adults, median (range)): 3.00 (0.88–8.08) h
t1/2 [9]: 39.95 ± 3.18 h
AUCtau [9]: 4505 (20) ng.h/mL
CL/F [9]: 184.9 (20) mL/min
Cmax [9]: 256.4 (23) ng/mL
Cmin [9]: 135.8 (18) ng/mL
Vz/F [9]: 637.4 (23) L
Tmax (50 mg QD, Day 14, healthy older subjects, median (range)): 4.00 (2.00–4.20) h
Median Tmax [10]: 4 h
Steady state achieved by [10]: ≤ 7 days
AUCtau [11]: 6380 (15) ng.hr/mL
Cmax [11]: 442.7 (20) ng/mL
Tmax (125 mg QD, Day 1, healthy adults, median (range)): 4.00 (2.00–6.03) h
AUCtau [12]: 5238 (24) ng.hr/mL
Cmax [12]: 377.1 (30) ng/mL
Tmax (125 mg QD, Day 1, healthy older subjects, median (range)): 4.00 (2.00–4.03) h
AUCtau [13]: 13810 (16) ng.h/mL
Cmax [13]: 818.7 (19) ng/mL
Tmax (125 mg QD, Day 7, healthy adults, median (range)): 3.00 (2.00–6.00) h
t1/2 [14]: 30.73 ± 5.75 h
AUCtau [14]: 13990 (14) ng.hr/mL
CL/F [14]: 149.0 (14) mL/min
Cmax [14]: 837.6 (16) ng/mL
Cmin [14]: 390.3 (18) ng/mL
Rac (observed accumulation ratio) [14]: 2.19 (11)
Vz/F [14]: 390.5 (23) L
Tmax (125 mg QD, Day 14, healthy adults, median (range)): 4.00 (2.00–12.00) h
t1/2 [15]: 40.76 ± 3.90 h
AUCtau [15]: 14750 (23) ng.h/mL
CL/F [15]: 141.4 (23) mL/min
Cmax [15]: 879.4 (28) ng/mL
Cmin [15]: 429.9 (23) ng/mL
Vz/F [15]: 496.1 (30) L
Tmax (125 mg QD, Day 14, healthy older subjects, median (range)): 4.00 (2.00–4.03) h
AUCtau [16]: 13260 (18) ng.hr/mL
Cmax [16]: 983.0 (18) ng/mL
Tmax (275 mg QD, Day 1, healthy adults, median (range)): 4.00 (2.00–4.00) h
AUCtau [17]: 31210 (14) ng.h/mL
Cmax [17]: 2000 (14) ng/mL
Tmax (275 mg QD, Day 7, healthy adults, median (range)): 2.00 (2.00–4.00) h
t1/2 [18]: 37.79 ± 7.73 h
AUCtau [18]: 29470 (12) ng.hr/mL
CL/F [18]: 155.3 (13) mL/min
Cmax [18]: 1869 (14) ng/mL
Cmin [18]: 868.5 (15) ng/mL
Rac (observed accumulation ratio) [18]: 2.27 (11)
Vz/F [18]: 498.3 (27) L
Tmax (275 mg QD, Day 14, healthy adults, median (range)): 4.00 (2.00–4.00) h
Mean of dose recovered unchanged in the urine (across the dose range studied, multiple doses): 7–10%
Median Tmax (fasted state, single doses 3 mg to 540 mg and multiple doses up to 275 mg QD, healthy adults): 3 to 4 h
Mean t1/2 across doses (healthy adults): 29 to 39 h
Observed t1/2 (healthy older subjects): approximately 40 h
Plasma accumulation at Day 14 (healthy older subjects): 2.8 fold
Accumulation on Day 14 [19]: 2.1- to 2.5 fold
Steady state achieved by [19]: ≤ 7 days
t1/2 [20]: 29.30 ± 0.60 h
AUCinf [20]: 289.7 (8) ng.hr/mL
CL/F [20]: 172.3 (8) mL/min
Cmax [20]: 8.4 (14) ng/mL
Vz/F [20]: 436.8 (6) L
Tmax (single 3 mg fasted, healthy adults, median (range)): 4.03 (4.00–8.00) h
t1/2 [21]: 32.94 ± 4.92 h
AUCinf [21]: 1142 (25) ng.hr/mL
CL/F [21]: 175.0 (25) mL/min
Cmax [21]: 27.4 (36) ng/mL
Vz/F [21]: 494.8 (20) L
Tmax (single 12 mg fasted, healthy adults, median (range)): 4.11 (2.0–12.00) h
t1/2 [22]: 32.12 ± 3.64 h
AUCinf [22]: 3121 (25) ng.hr/mL
CL/F [22]: 213.4 (25) mL/min
Cmax [22]: 78.7 (30) ng/mL
Vz/F [22]: 591.4 (26) L
Tmax (single 40 mg fasted, healthy adults, median (range)): 4.08 (2.00–8.05) h
t1/2 [23]: 39.33 ± 8.20 h
AUCinf [23]: 17050 (18) ng.hr/mL
CL/F [23]: 156.3 (18) mL/min
Cmax [23]: 530.8 (41) ng/mL
Vz/F [23]: 523.2 (25) L
Tmax (single 160 mg fasted, healthy adults, median (range)): 3.03 (1.87–4.08) h
t1/2 [24]: 35.20 ± 8.97 h
AUCinf [24]: 22850 (17) ng.hr/mL
CL/F [24]: 145.8 (17) mL/min
Cmax [24]: 643.2 (19) ng/mL
Vz/F [24]: 433.7 (18) L
Tmax (single 200 mg fasted, healthy adults, median (range)): 4.00 (2.00–6.07) h
Food effect on plasma exposure (Cmax and AUCinf) (single 200 mg fed vs fasted): no apparent food effect
t1/2 [25]: 33.38 ± 6.25 h
AUCinf [25]: 23260 (15) ng.hr/mL
CL/F [25]: 143.3 (15) mL/min
Cmax [25]: 630.2 (9) ng/mL
Vz/F [25]: 408.1 (16) L
Tmax (single 200 mg fed, healthy adults, median (range)): 6.00 (4.00–8.00) h
Tmax (single 200 mg in a fed state): 6 h
t1/2 [26]: 34.70 ± 8.97 h
AUCinf [26]: 44980 (17) ng.hr/mL
CL/F [26]: 148.3 (17) mL/min
Cmax [26]: 1436.0 (10) ng/mL
Vz/F [26]: 433.0 (19) L
Tmax (single 400 mg fasted, healthy adults, median (range)): 3.02 (2.00–4.00) h
t1/2 [27]: 35.85 ± 8.10 h
AUCinf [27]: 63420 (9) ng.hr/mL
CL/F [27]: 142.0 (9) mL/min
Cmax [27]: 1829.0 (19) ng/mL
Vz/F [27]: 431.1 (19) L
Tmax (single 540 mg fasted, healthy adults, median (range)): 3.01 (2.00–6.02) h
